MPTP block = blocks calcium-induced mitochondrial swelling; isolated mouse mitochondria, Ca2+ swelling absorbance, 30 min; inhibition, % at 10 µM; 360,000 compounds, 1.4% hits; AID 602449;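 active = inhibition of 50% or more, scaled per plate between neutral and stimulator controls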
DAGLB inhibitor = blocks human DAGLB lipase activity | 340,000 compounds, 0.059% hits | HEK293T DAGLB membrane lysate, EnzChek fluorogenic substrate | inhibition, % at 5.17 µM | AID 504411; in the data active = inhibition above about 34%
TAAR1 antagonist = antagonists of human TAAR1 | CHO RD-HGA16 TAAR1, Fluo-8 calcium fluorescence, antagonist | 360,000 compounds, 1.5% hits | AID 624466 | inhibition, % at 3 µM | Q96RJ0;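 active = inhibition above a per-plate cutoff, the mean inhibition of test compounds on that plate plus 3 SD, cut at about 49% in these data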
Target sequence (Q96RJ0 whole entry, looked up): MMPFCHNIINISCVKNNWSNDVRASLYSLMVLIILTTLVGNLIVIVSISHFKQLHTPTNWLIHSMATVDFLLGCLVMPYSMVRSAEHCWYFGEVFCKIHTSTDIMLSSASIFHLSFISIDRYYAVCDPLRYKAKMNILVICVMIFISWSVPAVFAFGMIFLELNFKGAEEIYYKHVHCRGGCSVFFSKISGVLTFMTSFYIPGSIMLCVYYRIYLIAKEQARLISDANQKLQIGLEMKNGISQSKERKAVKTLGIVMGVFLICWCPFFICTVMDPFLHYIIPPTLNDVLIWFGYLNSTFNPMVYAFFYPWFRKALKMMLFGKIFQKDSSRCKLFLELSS
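Test system: CHO RD-HGA16 cells bearing hTAAR1 | Reagent: β-PEA, EC80 | Compound dosing: 3 µM, single point | Schedule: Dye loading 75 min at 37 °C, then 30 min room temperature | Signal: Calcium fluorescence with Fluo-8 | Evaluation: Percent inhibition of PEA-evoked calcium signal, max/basal emission ratio | Control set: DMSO-only wells and EC80 β-PEA-stimulated wells | Repeats: Singlicate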
GPR7 antag = blocks human GPR7 receptor signaling; AID 1861; 290,000 compounds, 1.1% hits; inhibition, % at 4.4 µM; P48145; GPR7-expressing cells, fluorescence antagonist assay; in the data active = inhibition above about 16%, passing the limit was not always enough;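 note: cells stimulated with the agonist NPW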
TAAR1 agonist = agonists of human TAAR1 | Q96RJ0 | CHO RD-HGA16 TAAR1, Fluo-8 calcium fluorescence; vehicle wells 0%, saturating PEA agonist 100% | activation, % at 3 µM | 360,000 compounds, 0.99% hits | AID 624467;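 active = activation above the mean activation of all test compounds in the run plus 3 SD, cut at about 38% in these data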
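System: CHO-derived RD-HGA16 cells with stable Gα16 and human TAAR1 / Times: 17-24 h plating, Fluo-8 75 min 37 °C, 30 min RT / Technique: calcium-sensitive Fluo-8 signal, excitation 470-495, emission 515-575 nm / Measure: % activation relative to PEA EC100 response / Benchmarks: DMSO and PEA EC100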
MPTP counter = Rhodamine 123 counter-screen of mitochondrial pore hits; shares compounds with MPTP block; isolated mitochondria, membrane potential, Rhodamine 123 fluorescence; inhibition, % at 10 µM; 5,000 compounds, 78% hits; AID 624504; in the data active = inhibition above about 22%
MPTP swell DR = dose response confirmation of mitochondrial permeability transition pore inhibitors; shares compounds with MPTP block; isolated mitochondria swelling, absorbance; IC50, µM; 780 compounds, 58% hits; AID 651561; in the data active = IC50 below about 20 µM
MPTP cs DR = active in counter-screen for permeability transition pore inhibitors; isolated mitochondria counterscreen, fluorescence read-out; AID 651564; shares compounds with MPTP block; IC50, µM; 780 compounds, 49% hits; in the data active = IC50 below about 80 µM
Hits are given with their value; – = inactive; · = no result shown. Sampled rows, rich in hits. Any-hit rate of the full collection: about 4%.

SMILES	MPTP block	DAGLB inhibitor	TAAR1 antagonist	GPR7 antag	TAAR1 agonist	MPTP counter	others
O=C(NCC1CCN(C(=O)C(=O)c2cccs2)CC1)c1ccncc1	·	·	–	·	–	·
CN1CCN(c2ncnc3c2ncn3[C@H]2CN(Cc3ccc(Cl)cc3)C[C@@H](CO)O2)CC1	–	·	–	·	–	·
CCCC[C@@H]1CC2=C(C(=O)OC(C)(C)O2)[C@@H](c2ccc(F)cc2)O1	–	·	–	·	–	·
CN(C)C1=NC[C@H](Cc2ccccc2)N1CC1CCCC1	–	–	–	·	–	·
COc1cc(C)c(NC(=S)Nc2ccc(Cl)c(Cl)c2)cc1OC	100	–	–	–	–	82
O=C(Nc1cccs1)Nc1ccccc1Cl	–	–	–	–	–	·
CCOc1ccc(C(CN2CCOCC2)C(C)=O)cc1OC (stereo unspecified)	–	·	–	·	–	·
O=C(CN1CCOCC1)Nc1c(C(=O)C2CC2)oc2ccccc12	–	–	–	–	–	·
CC(C)Cc1csc(NC(=O)c2ccc(F)cc2)c1C(=O)O	53	–	–	–	–	71
CC(C)OC(=O)/C=C1\C[C@@H](c2ccccc2C(F)(F)F)O[C@@H](c2ccccc2C(F)(F)F)O1	–	·	–	·	–	·
CCc1ccc(NC(=O)C2CCN(S(=O)(=O)c3ccc4c(c3)NC(=O)C(C)S4)CC2)cc1 (stereo unspecified)	98	–	–	–	–	97
O=C(CSc1ncnc2c1oc1ccccc12)N1CCCc2ccccc21	79	–	–	–	–	72
CN(C)CC1CCC/C(=C/c2ccc(Cl)cc2)C1=O (stereo unspecified)	–	–	–	·	–	·
O=C1CCN(Cc2ccco2)C(=S)N1	–	–	–	·	–	·
COCC1CCN(C(=O)c2cc(COc3ccc4ncccc4c3)on2)CC1	74.0	–	–	–	–	80.6
COc1ccc(S(=O)(=O)N(C)C[C@H]2Oc3c(NS(=O)(=O)c4ccc(F)cc4)cccc3C(=O)N([C@H](C)CO)C[C@@H]2C)cc1	–	–	–	·	–	·
COc1ccc(-n2c(SCCNCCO)nc3sc4c(c3c2=O)CCCC4)cc1	76	–	–	–	–	–	MPTP swell DR=8.3;MPTP cs DR=–
CC1(Cc2ccc(OC(F)(F)F)cc2)C(=O)Nc2c(Cl)ccc(Cl)c21 (stereo unspecified)	–	·	–	·	–	·
Nc1nc2c(ncn2[C@@H]2O[C@H](C(=O)NC3CCCCC3)[C@@H](O)[C@H]2O)c(=O)[nH]1	·	·	–	·	–	·
CC1=CC(C)(C)N2C(=O)C3(N=C(N)NC(Nc4ccccc4)=N3)c3cc(C)cc1c32 (stereo unspecified)	88	–	–	–	–	–	MPTP swell DR=9.3;MPTP cs DR=–
Nc1nonc1C(=O)NCCN=Cc1cc(Cc2ccccc2)cc(Br)c1O	64	–	·	–	·	31
C=C(C)[C@@H]1C2=CC(C(=O)OC)=C(C[C@H](C(=C)C)[C@H]3O[C@H]3C3=C[C@H]1OC3=O)O2	–	·	–	·	–	·
CC1=NN(C(N)=S)C(=O)C1N=Nc1c(Br)cc(Br)cc1Br (stereo unspecified)	56	–	–	–	39	78
NC(=S)n1[nH]c(-c2ccc([N+](=O)[O-])cc2)c(N=Nc2cccc(Cl)c2)c1=O	90	–	–	–	–	70
Cc1ccc(NC(=O)c2cc(-c3cccc(O)c3)on2)cc1C	105	–	52	–	–	20
SMILES	MPTP block	DAGLB inhibitor	TAAR1 antagonist	GPR7 antag	TAAR1 agonist	MPTP counter	others
CC(NC(=O)c1cc(COc2ccc3ncccc3c2)on1)c1ccc(F)cc1 (stereo unspecified)	94.0	–	–	–	–	85.8
Oc1ccc(N=Nc2n[nH]c(-c3ccccc3)n2)cc1	–	–	–	–	–	·
O=C(c1cc(COc2ccc3ncccc3c2)on1)N1CCCCCC1	98.5	–	–	–	–	100.6
CC1(O)CC(c2ccc(Cl)cc2)=NN1C(=O)c1ccc([N+](=O)[O-])cc1 (stereo unspecified)	73	–	–	–	–	81
COC(=O)c1c(Cc2ccccc2Cl)c[nH]c1C	55	–	–	–	–	24
O=C(Nc1cccc(Cl)c1)OCCOC(=O)Nc1cccc(Cl)c1	–	–	–	·	–	·
O=C(COC(=O)c1ccc([N+](=O)[O-])o1)Nc1cccc(S(=O)(=O)N2CCCCC2)c1	–	–	–	–	–	·
Cc1nc2ccccc2n1C(c1cccnc1)c1nc2ccccc2[nH]1 (stereo unspecified)	–	·	–	·	–	·
